Many of the other results were omitted from the sample, so hits are more common in it than they were.
UPR XBP1 act = adaptive UPR (XBP1) activation; AID 463104; 330,000 compounds, 0.33% hits; CHO-XBP1 luciferase reporter, IRE1-XBP1 UPR activation, luminescence; percent of tunicamycin response, DMSO as zero; activation, % at 20 µM;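 active means versus positive control, 20 µM dose yields 30% or more activation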
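assay system = CHO-XBP1 luciferase reporter cells | amount = 1000 cells/well | buffer or medium = F12 plus 10% FBS | compound dosing = single point, 20 µM final compound, 1% DMSO | incubation = 16-18 h cell attachment at 37 °C, then 6 h compound exposure | detection = Steady-Glo luminescence read | controls = tunicamycin 10 µg/mL and vehicle-only wells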
697 NFkB inh = lowers PMA/ionomycin-induced NF-kB signal in 697 B cells. 697 B-cell NF-kB luciferase reporter, 16 h. inhibition, % at 4 µM. 330,000 compounds, 0.33% hits. AID 435022; in the data active means inhibition above about 35%
Jurkat NFkB inh = lowers PMA/ionomycin-induced NF-kB signal in Jurkat cells; inhibition, % at 4 µM; 330,000 compounds, 0.53% hits; PMA/ionomycin-induced NF-kB luciferase reporter, luminescence; in the data active means inhibition above about 50%
CHOP UPR activ = apoptotic UPR (CHOP) activation; 330,000 compounds, 0.34% hits; activation, % at 10 µM; CHO-CHOP luciferase reporter, luminescence; percent of tunicamycin response over DMSO baseline;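 active means at 10 µM dose, activation of 40% or more, normalized to positive control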
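System: CHO CHOP reporter cells. Amount: 500 cells per well. Buffer or medium: F12 medium, 10% FBS. Compound dosing: one dose, 10 µM in 0.5% DMSO. Incubation: 6 h compound exposure at 37 °C after overnight seeding. Technique: Steady-Glo luciferase luminescence. Benchmarks: tunicamycin and DMSO controls.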
CHOP inh = CHOP inhibition in unfolded protein response. inhibition, % at 10 µM. AID 2732. 220,000 compounds, 3.8% hits. CHO-K1 CHOP-promoter luciferase, tunicamycin-induced, 15-18 h;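 active means compounds that reduced the stress-induced luciferase reporter signal by more than about 70% of percent inhibition, limit read from the data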
Of the large screens only hits and unclear results are named; the others gave an inactive call.

CC(=O)c1cccc(CN2CCCCC2C(=O)Nc2ccc(Oc3ccccc3)nc2)c1 (centres undefined)	none (no result: CHOP inh)
COc1cccc(-c2nc(N3CC(C)CC(C)C3)c3ccccc3n2)c1O (centres undefined)	UPR XBP1 act 45.8, CHOP inh 76.0
O=C(C(Cc1ccccc1)n1cccc1)N1CCN(c2ccccc2)CC1 (centres undefined)	CHOP inh 78
CC(=O)c1ccc(OCCCCCCCOc2ccc(C(C)=O)cc2)cc1	none (no result: CHOP inh)
O=C1Nc2ccc(Br)cc2/C1=C/C1CC=CCC1 (centres undefined)	CHOP inh 95
Cc1ccc(C(=O)NC2CCCc3c2cnn3-c2ccc(F)cc2F)cn1 (centres undefined)	none (no result: CHOP inh)
O=C1CC2(CCN(C(=O)C3CC(=O)N(c4ccccc4)C3)CC2)Oc2ccccc21 (centres undefined)	none (no result: CHOP inh)
CC(C)NC(=O)COc1coc(CN2CCN(C(=O)c3ccco3)CC2)cc1=O	none (no result: CHOP inh)
CCOc1ccc(C2Nc3ccc4ccccc4c3-c3c2c(=O)oc2ccccc32)cc1 (centres undefined)	CHOP inh 81
O=S(=O)(NCc1cc(-c2ccccc2Cl)no1)c1ccc(Cl)cc1	CHOP inh 74
COc1ccccc1N(CC(=O)NC(C)(C)C)C(=O)CCC(=O)Nc1nccs1	none (no result: CHOP inh)
Cc1cc(C)c(S(=O)(=O)Nc2ccc(O)c(Sc3ncn[nH]3)c2)cc1C	none (no result: CHOP inh)
O=C(N/C=C/c1ccccc1)Nc1ccc(Cl)cc1	CHOP inh 87
CCC(=O)Nc1ccccc1-c1nnn(CC(=O)N2c3ccccc3CC2C)n1 (centres undefined)	CHOP inh 76
O=[N+]([O-])c1cc(Cl)cc(/C=N\Nc2ccccn2)c1O	CHOP inh 93
CCOC(=O)c1cc2c(ccn2C)n1CC(=O)N1CCN(c2ccc(F)cc2)CC1	none
CCOc1ccc(N2C(=O)CC(Sc3nnnn3-c3ccccc3)C2=O)cc1 (centres undefined)	CHOP inh 107.5 (no result: UPR XBP1 act, 697 NFkB inh, Jurkat NFkB inh, CHOP UPR activ)
COc1ccc(/C=N\NC(=O)c2ccccc2OC)cc1COc1ccccc1C	none (no result: CHOP inh)
Cn1c(SCc2ccccc2Cl)nc(C(F)(F)F)cc1=O	CHOP inh 74
c1ccc(-c2csc(Nc3cccnc3)n2)cc1	none
CCCCn1c(=N)n(CC(O)COc2ccc(C)cc2)c2ccccc21 (centres undefined)	CHOP inh 72.0
COc1cc(C(=O)N[C@H](C(=O)OCC(=O)NC2CCCCCC2)C(C)C)cc(OC)c1OC	none (no result: CHOP inh)
CCOC(=O)Cn1ccc(-c2ccccc2)c(C#N)c1=O	none
Cc1cc(C)nc(N2CCC(C(=O)NC3CCCc4ccccc43)CC2)n1 (centres undefined)	CHOP inh 73.4
O=C(Nc1nnc(-c2ccc3c(c2)CCCC3)o1)C1CCCCC1	CHOP inh 84
COc1cc2c(cc1OC)CN(C(=O)COc1ccccc1[N+](=O)[O-])CC2	none (no result: CHOP inh)
COc1ccc(C2=CC(=O)CC(C)(C)C2)cc1OC	none (no result: CHOP inh)
CCOC(=O)c1cnc(SCC(=O)Nc2ccc(N3CCOCC3)c(Cl)c2)nc1N	none
O=C(CN1CCCN(S(=O)(=O)c2ccc(Br)s2)CC1)Nc1ccc(Cl)cc1	CHOP inh 72.2
COc1cccc(-c2nc(-c3ccccn3)no2)c1	none
c1ccc(CCNCCCOc2cccc3ccccc23)cc1	none (no result: CHOP inh)
Cc1cccc(N2CN=C3SCC(=O)N3C2)c1	none
CC(=O)c1ccc(Nc2nc(=O)c3cccnc3s2)cc1	none
CCc1ccccc1N=C1SCC(=O)N1C	none
Cc1cc(C)c(C)c(S(=O)(=O)N[C@@H](C)C(=O)OCC(=O)NC2CCCC(C)C2C)c1C (some centres undefined)	none (no result: CHOP inh)
COc1ccc(C(=O)N/N=C/c2ccc(OC(=O)c3ccccc3)cc2)cc1	none
Cc1ccccc1Cn1c(=O)n(Cc2ccco2)c(=O)c2ccccc21	CHOP inh 87.5
N#Cc1ccccc1S(=O)(=O)N1CCN(C(=O)C2CCCCC2)CC1	none (no result: CHOP inh)
Cc1cc(C)nc(N2CCC(C(=O)Nc3ccc4c(c3)CCC4)CC2)n1	CHOP inh 82.3
COc1ccc2[nH]c3c4c(ccc3c2c1)C(=O)C=CC4=O	CHOP inh 89
CCCCCCNS(=O)(=O)c1ccc(Cl)s1	CHOP inh 87
CCC(CC)NC(=O)CON=C1c2ccccc2-c2ccccc21	CHOP inh 72
Cc1ccc(C)c(Cn2nnc3c(=O)[nH]c(C4CCCN(S(=O)(=O)Cc5ccccc5)C4)nc32)c1 (centres undefined)	UPR XBP1 act 102.8 (no result: CHOP inh)
Cc1nnc(SCC(=O)NCC2CCCO2)n1Cc1ccccc1 (centres undefined)	none (no result: CHOP inh)
CCc1ccc(-n2c(=S)sc3c(=O)n(-c4ccccc4)c(SCC(=O)O)nc32)cc1	none (no result: CHOP inh)
Cc1cnc(NC(=O)C2CC(=O)N(c3ccc4c(c3)OCCO4)C2)s1 (centres undefined)	none (no result: CHOP inh)
COC(=O)c1ccc(NC(=O)[C@H](C)NC(N)=O)cc1	none
CN(CC(=O)Nc1ccc(F)c(F)c1F)C(=O)c1ccc(-n2cncn2)cc1	none (no result: CHOP inh)
Cc1ccccc1Cn1c(=N)n(CC(O)c2ccco2)c2ccccc21 (centres undefined)	none
Cc1noc(C)c1S(=O)(=O)N(CC(=O)Nc1ccc2c(c1)OCO2)c1ccc(C(C)C)cc1	CHOP inh 81
Cc1ccc(-c2cc(C(F)F)n3ncc(C(=O)Nc4c(C)nn(Cc5c(Cl)cccc5Cl)c4C)c3n2)cc1	CHOP inh 90.8
Cc1ccc(C2(C)NC(=O)N(CC(=O)Nc3ccc(S(=O)(=O)Nc4nccs4)cc3)C2=O)cc1 (centres undefined)	none (no result: CHOP inh)
Cc1ccc(OCC(=O)N/N=C2/SCC(=O)N2Cc2ccccc2)cc1	none
NC(=O)C1(N2CCCCC2)CCN(CC(=O)Nc2cc(Cl)ccc2Cl)CC1	CHOP inh 76
Cc1ccc(Nc2c(-c3ccccn3)nc3cccc(C)n23)cc1	CHOP inh 94
O=C(CSc1nc2nc3c(cc2c(=O)n1-c1ccccc1)CCCC3)Nc1cccc2ccccc12	none
O=C(Nc1cccc(-c2nc3cccnc3s2)c1)c1ccc(Cl)nc1	CHOP inh 81
CC(=O)N(C1=C(N2CCOCC2)C(=O)c2ccccc2C1=O)c1ccc(C(=O)O)cc1	none
Cc1cc(C)cc(C(=O)O/N=C(\N)c2ccc(Br)cc2)c1	CHOP inh 71.8
CCOP(=O)(c1ccc(N(C)C)cc1)C(O)c1ccccc1F (centres undefined)	none (no result: CHOP inh)
CN(C)CCCN(C(=O)/C=C/c1cccs1)c1nc2ccc(F)cc2s1	none
COCC(C)(C)COS(N)(=O)=O	none (no result: CHOP inh)
CSc1ccccc1NC(=O)CN(C)Cc1ccc(Br)cc1	CHOP inh 80.3
CC(C)(Oc1ccc(Cl)cc1)C(=O)OCC(=O)N1CCN(c2ccccc2)CC1	none (no result: CHOP inh)

Compound activity: PubChem BioAssay, several laboratories
